UBC9 SUMO inh = inhibitors of in vitro SUMOylation cascade, primary screen, biochemical, HTRF, uHTS. HTRF SUMOylation assay, SAE1/SAE2 + UBC9. inhibition, % at 35 µM. 290,000 compounds, 0.36% hits; in the data active = inhibition above about 50%, passing the limit was not always enough
T cell modulator = modulators of CD8 T cell-vesicle binding, primary screen, mouse 2C CD8+ T cells, flow cytometry; 330,000 compounds, 0.068% hits; 2C CD8+ T cell-vesicle binding; hits give low values; response (vesicle binding), % at 7 µM;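 active = response, share of CD8 T cells binding vesicles, and their 90th percentile fluorescence all below set limits, cut at about 80% in these data, passing the limit was not always enough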;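 also: values below 100% mean blocked vesicle binding to the CD8+ T cells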
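Incubation: binding step 1.5 h, 37 °C, antibody labelling 20 min, ice; system: murine 2C transgenic CD8+ T lymphocytes; technique: cytometric PE anti-B7-1 and Alexa647 anti-CD8 signals after 1% paraformaldehyde fixation; also added: QL9-charged Drosophila Ld/ICAM-1/B7-1 vesicles; control set: naked versus QL9-loaded vesicles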
IMP-1 inh = IMP-1 metallo-beta-lactamase inhibitors, primary screen, biochemical, epi-absorbance readout, Pseudomonas aeruginosa enzyme; purified IMP-1, nitrocefin hydrolysis, epi-absorbance fluorescence; AID 1556, 2009; 290,000 compounds, 0.45% hits; inhibition, % at 5.6 µM;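 active = inhibition above the mean plus 3 SD of all compounds in the same screening run, cut at about 4.5% in these data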;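 also: 0% = IMP-1 with DMSO and 100% = DMSO wells lacking enzyme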
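System: purified IMP-1; amount: IMP-1 0.2 nM before substrate addition; compound: single dose, 5.6 µM; times: 25 °C, 15 min preincubation, 25 min reaction; signal: Epi-absorbance via hydrolysed-nitrocefin quenching of white-plate fluorescence, 480/530 nm, EDTA stop; benchmarks: DMSO with and without IMP-1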
p-CIP stab down = p/CIP-EGFP fusion destabilizers, primary screen, fluorescence, F442A cells; Q05BA5; 16 h; decrease of EGFP signal, % at 10 µM; 290,000 compounds, 0.01% hits; AID 1984, 2009;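 active = EGFP signal decrease of at least 30% at 10 µM or well 3 SD below plate mean, unless failing retest; inactive = the rest, including hits failing retest or dose response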
VIM-2 inhibitor = VIM-2 metallo-beta-lactamase inhibitors, primary screen, biochemical, epi-absorbance readout, Pseudomonas aeruginosa enzyme; purified VIM-2, nitrocefin hydrolysis, epi-absorbance fluorescence; inhibition, % at 5.6 µM; 290,000 compounds, 0.89% hits; AID 1527, 2009;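 active = inhibition above the mean of all tested compounds plus 3 SD, cutoff set per screening run, cut at about 7.5% in these data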;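 also: red hydrolysis product quenches plate fluorescence so inhibitors raise well fluorescence; 0% = enzyme with DMSO and 100% = DMSO without enzyme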
Fh CTSL1 inh = Fasciola hepatica cathepsin L1 inhibitors, primary screen, counter-screen for PFM18AAP inhibitor project, biochemical, QFRET, fluorogenic peptide substrate; recombinant F. hepatica cathepsin L1, Z-Leu-Arg-MCA fluorescence; inhibition, % at 5.96 µM; 300,000 compounds, 0.49% hits; AID 1906, 2009;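 active = inhibition above the mean of all tested compounds plus 3 SD, set per screening campaign, cut at about 17% in these data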;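 also: 0% = plate median of test compound wells and 100% = 1 µM Z-Phe-Ala-diazomethylketone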
Active calls of the source: *; i = inactive; nt = no result given. The list is not random: actives were taken first. Their share in the collection is about 1.9%.

SMILES	UBC9 SUMO inh	T cell modulator	IMP-1 inh	p-CIP stab down	VIM-2 inhibitor	Fh CTSL1 inh
Cc1n[nH]c(C)c1NC(=O)CSc1nnnn1-c1cccc(F)c1	nt	444	nt	nt	nt	nt
CC(=O)c1cccc(Nc2c3c(nc4ccccc24)CCC3)c1	23	102	-1	-3	10*	0
CC(C)CN(C(=O)COC(=O)c1ccc(Br)o1)c1c(N)n(Cc2ccccc2)c(=O)[nH]c1=O	nt	147	nt	nt	nt	-1
CC1CCCCN1S(=O)(=O)c1ccc2[nH]c(=O)cc(C(=O)NCCCN3CCCCCC3)c2c1 (stereo not given)	1	330	-2	2	-1	-4
CCc1[nH]nc2c1C(c1ccncc1)C(C#N)=C(N)O2 (stereo not given)	-4	416	1	-9	3	6
COc1ccccc1Nc1c2c(nc3ccccc13)CCC2	0	i	-4	6	9.4*	0
Cc1c2cnn(CC(=O)Nc3c(F)c(F)cc(F)c3F)c(=O)c2c(C)n1Cc1ccccc1F	62*	253	-1	-4	0	1
CCN(CC)CCNC(=O)C1CCN(S(=O)(=O)c2c(C)noc2/C=C/c2ccccc2F)CC1	13	289	-2	-4	2	1
O=[N+]([O-])c1cc(Br)c(O)c(/C=N/Nc2nnnn2-c2cccc3ccccc23)c1	48	574	4.8*	-3	-3	5
COC(=O)N/N=C\c1cc2c(cc1Br)OCO2	14	267	-2	0	-3	-1
Cc1cnc(C(=O)OCC(=O)N(C(C)C)C(C)C)cn1	14	180	5.4*	-1	0	-2
Cc1ccc(C(=O)CCS(=O)(=O)c2ccc(F)cc2)cc1	16	195	-2	-7	-1	30*
COc1ccc(C2(c3ccc(OC)cc3)NC(=O)N(CC(=O)NCC(C)c3ccccc3)C2=O)cc1 (stereo not given)	nt	456	nt	nt	nt	nt
CCN(CC)CCNC(=O)c1ccc(NC(=O)c2ccc(C(=O)c3ccccc3)cc2)cc1	nt	76*	nt	nt	nt	2
O=C(NNc1nc2cc3c(cc2s1)OCO3)c1cccc(F)c1	5	626	0	-2	0	-5
CC(C)CCNC(=O)c1cnn2c(C(F)(F)F)cc(-c3ccco3)nc12	18	244	-5	-11	7	14
Cc1cccc(N(CC(=O)NC(C)(C)C)C(=O)CCC(=O)Nc2ccccn2)c1	8	478	-2	-15	-3	18*
N/C(=N\OC(=O)c1ccccc1Br)c1cccc([N+](=O)[O-])c1	-15	229	2	-6	-3	-1
Cc1cccc(NC(=O)c2nc[nH]c2C(=O)N(C)Cc2ccccc2)c1	nt	327	nt	nt	nt	nt
Cc1ccc(-c2[nH]c(-c3ccc(C(=O)O)cc3)nc2-c2ccccc2)cc1	58*	215	-5	-12	-6	4
CCN1C/C(=N\S(=O)(=O)/N=C2\CN(CC)C(=O)N2CC)N(CC)C1=O	9	165	-2	-6	-2	-1
COc1ccccc1N(C)S(=O)(=O)c1ccc(C(=O)Nc2nccs2)cc1	nt	410	nt	nt	nt	nt
CC(C)NC(=O)N(C)C[C@H]1Oc2ccc(NS(=O)(=O)c3ccccc3)cc2C(=O)N([C@H](C)CO)C[C@H]1C	nt	62*	nt	nt	nt	nt
COc1cccc(-c2cc(C(F)(F)F)nc(N3CCC(C)CC3)n2)c1	-2	437	4.5*	12	-2	0
O=C(CNC(=O)c1cccc(Cl)c1)Nc1ccc(F)c(F)c1F	11	785	-1	-2	-1	7
Cc1ccc(C(=O)N/N=C/C=C/c2ccccc2)cc1	6	508	-3	-7	-3	3
Cc1ccc2nc(C)cc(C(=O)N/N=C/c3ccncc3)c2c1	6	438	-2	-1	-1	-1

Assay outcomes deposited in PubChem BioAssay by several laboratories.
